Experimental data taken from ChEMBL document CHEMBL3526077, “Prediction of human metabolism of FK3453 by aldehyde oxidase using chimeric mice transplanted with human or rat hepatocytes” (Drug Metab Dispos, 2012).

Assays:
Mus musculus [1] = experiment: Drug metabolism in plasma of chimeric mouse transplanted with rat hepatocytes treated with FK3453 at 3 mg/kg, iv as single dose; type: ADME, organism-based, Hepatocyte; set-up: dose 3 mg/kg, route intravenous
How it was run: (§1)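 Pooled plasma from h-PXB or r-PXB mice after a 3 mg/kg i.v. dose was mixed with an equal volume of acetonitrile and centrifuged. Metabolites were profiled by C18 UPLC with ammonium formate/acetonitrile gradient, UV 254 nm, and Orbitrap MS/MS. Scored as detected or not detected.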

Mus musculus [2] = experiment: Drug metabolism in plasma of chimeric mouse transplanted with human hepatocytes treated with FK3453 at 3 mg/kg, iv as single dose; type: ADME, organism-based, Hepatocyte; set-up: dose 3 mg/kg, route intravenous; how it was run: as §1
[3] = Retention time of the compound by UV/mass spectrometry; type: physicochemical
How it was run: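 Retention time on Acquity BEH C18 column (1.7 µm, 2.1×100 mm). Mobile phase 5 mM ammonium formate with 5% acetonitrile against acetonitrile, at 0.2 mL/min. Gradient: 100:0 to 2.5 min, linear to 65:35 by 25 min, 10:90 to 27 min. Detection by UV at 254 nm and MS.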

Drug metabolism (Mus musculus [1]): metabolite_detected
Drug metabolism (Mus musculus [2]): metabolite_detected
Retention_time [3]: 16.5 min
SMILES: CC(C)n1nc(-c2c(-c3ccccc3)nc(N)[nH]c2=O)ccc1=O
